ChEMBL document CHEMBL3352430, “4-Aminopyridyl-based CYP51 inhibitors as anti-Trypanosoma cruzi drug leads with improved pharmacokinetic profile and in vivo potency” (J Med Chem, 2014)
pEC50, pKd: −log10 of the molar value.

How the values were obtained:
Intestine [1] = test: Drug uptake in mouse intestine at 50 mg/kg, po in 20% HP-beta-CD measured at 8 hrs post dose; type: ADME, organism-based; design: dose 50 mg/kg, route oral; details: in vivo
In short: (§1)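 Female Swiss Webster mice, 8 weeks old, given a single 50 mg/kg oral gavage dose in 20% HPβCD or 20% Kolliphor. Tissues taken from three mice at 2 and 8 h post dose. Homogenized by probe sonication in PBS (1:4 w/v), protein precipitated with acetonitrile, and compound measured by LC-MS/MS in μM.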

Liver [2] = test: Drug uptake in mouse liver at 50 mg/kg, po in 20% Kolliphor measured at 8 hrs post dose; type: ADME, organism-based; design: dose 50 mg/kg, route oral; details: in vivo; in short: as §1
Lung [3] = test: Drug uptake in mouse lung at 50 mg/kg, po in 20% Kolliphor measured at 8 hrs post dose; type: ADME, organism-based; design: dose 50 mg/kg, route oral; details: in vivo; in short: as §1
Heart [4] = test: Drug uptake in mouse heart at 50 mg/kg, po in 20% Kolliphor measured at 8 hrs post dose; type: ADME, organism-based; design: dose 50 mg/kg, route oral; details: in vivo; in short: as §1
[5] = Drug uptake in mouse fat at 50 mg/kg, po in 20% Kolliphor measured at 8 hrs post dose; type: ADME, organism-based, Adipose tissue; design: dose 50 mg/kg, route oral; details: in vivo; in short: as §1
[6] = Drug uptake in mouse skeletal muscle at 50 mg/kg, po in 20% Kolliphor measured at 8 hrs post dose; type: ADME, organism-based, Muscle tissue; design: dose 50 mg/kg, route oral; details: in vivo; in short: as §1
Liver [7] = test: Drug uptake in mouse liver at 50 mg/kg, po in 20% HP-beta-CD measured at 8 hrs post dose; type: ADME, organism-based; design: dose 50 mg/kg, route oral; details: in vivo; in short: as §1
Lung [8] = test: Drug uptake in mouse lung at 50 mg/kg, po in 20% HP-beta-CD measured at 8 hrs post dose; type: ADME, organism-based; design: dose 50 mg/kg, route oral; details: in vivo; in short: as §1
Heart [9] = test: Drug uptake in mouse heart at 50 mg/kg, po in 20% HP-beta-CD measured at 8 hrs post dose; type: ADME, organism-based; design: dose 50 mg/kg, route oral; details: in vivo; in short: as §1
[10] = Drug uptake in mouse fat at 50 mg/kg, po in 20% HP-beta-CD measured at 8 hrs post dose; type: ADME, organism-based, Adipose tissue; design: dose 50 mg/kg, route oral; details: in vivo; in short: as §1
[11] = Drug uptake in mouse skeletal muscle at 50 mg/kg, po in 20% HP-beta-CD measured at 8 hrs post dose; type: ADME, organism-based, Muscle tissue; design: dose 50 mg/kg, route oral; details: in vivo; in short: as §1
[12] = target: Sterol 14-alpha demethylase (Trypanosoma cruzi (strain CL Brener), UniProt Q7Z1V1); test: Binding affinity to Trypanosoma cruzi CYP51 by UV-vis titration method; details: read-out: Kd(app)
Chain of Sterol 14-alpha demethylase (Q7Z1V1 whole entry): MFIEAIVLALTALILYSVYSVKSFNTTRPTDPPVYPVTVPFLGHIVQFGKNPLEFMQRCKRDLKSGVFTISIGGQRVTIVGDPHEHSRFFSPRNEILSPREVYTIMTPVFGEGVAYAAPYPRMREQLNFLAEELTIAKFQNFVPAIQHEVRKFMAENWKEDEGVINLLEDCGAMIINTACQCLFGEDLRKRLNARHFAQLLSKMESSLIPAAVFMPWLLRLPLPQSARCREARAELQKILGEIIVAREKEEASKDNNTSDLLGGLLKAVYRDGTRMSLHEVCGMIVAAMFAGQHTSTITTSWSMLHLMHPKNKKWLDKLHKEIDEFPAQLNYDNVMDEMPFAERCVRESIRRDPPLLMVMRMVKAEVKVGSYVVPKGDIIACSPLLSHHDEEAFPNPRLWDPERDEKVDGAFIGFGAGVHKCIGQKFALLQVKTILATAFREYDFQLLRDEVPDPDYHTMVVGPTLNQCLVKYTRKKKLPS

Trypanosoma cruzi [13] = test: Antitrypanosomal activity against Trypanosoma cruzi Y luc infected in mouse assessed as inhibition of parasitemia at 25 mg/kg, po bid in 20% Kolliphor administered for 4 consecutive days starting on day 3 of infection measured on day 7 post infection relative to vehicle-treated control; type: functional
In short: (§2)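 Female Swiss Webster mice, 8 weeks old, infected ip with 10^5 T. cruzi Y luc trypomastigotes. Only mice with detectable luminescence on day 3 were treated. Compound given by oral gavage bid for four days, as a suspension in 20% HPβCD or a solution in 20% Kolliphor, five mice per group. Vehicle group and benznidazole 50 mg/kg served as controls. On day 7, mice were injected ip with 150 mg/kg d-luciferin and imaged after 5 min under isoflurane. Percent inhibition calculated against untreated mice; two-tailed paired t test.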

Trypanosoma cruzi [14] = test: Antitrypanosomal activity against Trypanosoma cruzi Y luc infected in mouse assessed as inhibition of parasitemia at 50 mg/kg, po bid in 20% Kolliphor administered for 4 consecutive days starting on day 3 of infection measured on day 7 post infection relative to vehicle-treated control; type: functional; in short: as §2
Liver microsome [15] = test: Half life in human liver microsomes; type: ADME
Liver microsome [16] = test: Half life in rat liver microsomes; type: ADME
Liver [17] = test: Half life in mouse liver microsomes; type: ADME
Cytochrome P450 1A2 = target: T1, Cytochrome P450 1A2 (Homo sapiens, UniProt P05177); test: Inhibition of CYP1A2 in human liver microsomes at 1 uM; type: ADME
T1 sequence (P05177 whole entry): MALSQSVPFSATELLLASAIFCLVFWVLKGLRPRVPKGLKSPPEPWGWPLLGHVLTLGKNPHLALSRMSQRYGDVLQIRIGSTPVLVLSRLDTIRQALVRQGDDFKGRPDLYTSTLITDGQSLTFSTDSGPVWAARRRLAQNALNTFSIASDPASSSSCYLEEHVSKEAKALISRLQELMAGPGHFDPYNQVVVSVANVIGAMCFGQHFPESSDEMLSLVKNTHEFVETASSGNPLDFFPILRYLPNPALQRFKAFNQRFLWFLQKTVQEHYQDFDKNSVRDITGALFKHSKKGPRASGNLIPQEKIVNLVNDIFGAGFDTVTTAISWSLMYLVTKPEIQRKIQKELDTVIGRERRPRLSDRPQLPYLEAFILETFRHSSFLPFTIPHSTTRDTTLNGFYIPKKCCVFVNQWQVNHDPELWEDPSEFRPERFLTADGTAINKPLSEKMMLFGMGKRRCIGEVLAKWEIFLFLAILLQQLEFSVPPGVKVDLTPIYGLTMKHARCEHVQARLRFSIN

Cytochrome P450 2C9 = Cytochrome P450 2C9 (Homo sapiens, UniProt P11712); test: Inhibition of CYP2C9 in human liver microsomes at 1 uM; type: ADME
Chain of Cytochrome P450 2C9 (P11712 whole entry): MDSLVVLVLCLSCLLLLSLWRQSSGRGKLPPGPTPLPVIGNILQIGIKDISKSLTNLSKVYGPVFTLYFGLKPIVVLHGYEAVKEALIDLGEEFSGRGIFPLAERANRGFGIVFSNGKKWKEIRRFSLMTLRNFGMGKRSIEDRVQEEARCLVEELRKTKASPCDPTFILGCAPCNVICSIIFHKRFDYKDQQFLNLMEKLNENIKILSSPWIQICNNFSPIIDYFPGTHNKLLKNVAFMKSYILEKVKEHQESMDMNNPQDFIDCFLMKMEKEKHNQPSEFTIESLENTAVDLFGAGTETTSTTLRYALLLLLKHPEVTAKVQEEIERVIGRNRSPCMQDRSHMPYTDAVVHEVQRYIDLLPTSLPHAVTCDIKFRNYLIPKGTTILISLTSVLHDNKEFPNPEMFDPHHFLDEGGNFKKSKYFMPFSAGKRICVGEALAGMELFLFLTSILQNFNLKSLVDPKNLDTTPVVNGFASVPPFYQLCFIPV

Cytochrome P450 2D6 = Cytochrome P450 2D6 (Homo sapiens, UniProt P10635); test: Inhibition of CYP2D6 in human liver microsomes at 1 uM; type: ADME
Chain of Cytochrome P450 2D6 (P10635 whole entry): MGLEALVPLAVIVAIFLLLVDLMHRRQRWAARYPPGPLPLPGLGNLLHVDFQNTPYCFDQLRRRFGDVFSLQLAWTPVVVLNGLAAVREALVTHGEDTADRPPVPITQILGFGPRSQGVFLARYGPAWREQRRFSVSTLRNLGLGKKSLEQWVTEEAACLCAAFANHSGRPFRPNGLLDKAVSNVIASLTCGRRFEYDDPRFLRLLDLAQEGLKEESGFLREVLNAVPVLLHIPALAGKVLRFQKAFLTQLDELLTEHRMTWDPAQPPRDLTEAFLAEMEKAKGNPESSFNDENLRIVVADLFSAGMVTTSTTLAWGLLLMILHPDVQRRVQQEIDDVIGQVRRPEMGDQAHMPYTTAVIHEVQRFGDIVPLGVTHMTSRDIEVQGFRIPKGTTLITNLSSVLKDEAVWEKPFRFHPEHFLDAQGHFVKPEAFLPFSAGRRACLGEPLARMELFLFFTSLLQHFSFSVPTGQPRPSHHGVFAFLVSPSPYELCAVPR

Cytochrome P450 3A4 = Cytochrome P450 3A4 (Homo sapiens, UniProt P08684); test: Inhibition of CYP3A4 in human liver microsomes at 1 uM; type: ADME
Chain of Cytochrome P450 3A4 (P08684 whole entry): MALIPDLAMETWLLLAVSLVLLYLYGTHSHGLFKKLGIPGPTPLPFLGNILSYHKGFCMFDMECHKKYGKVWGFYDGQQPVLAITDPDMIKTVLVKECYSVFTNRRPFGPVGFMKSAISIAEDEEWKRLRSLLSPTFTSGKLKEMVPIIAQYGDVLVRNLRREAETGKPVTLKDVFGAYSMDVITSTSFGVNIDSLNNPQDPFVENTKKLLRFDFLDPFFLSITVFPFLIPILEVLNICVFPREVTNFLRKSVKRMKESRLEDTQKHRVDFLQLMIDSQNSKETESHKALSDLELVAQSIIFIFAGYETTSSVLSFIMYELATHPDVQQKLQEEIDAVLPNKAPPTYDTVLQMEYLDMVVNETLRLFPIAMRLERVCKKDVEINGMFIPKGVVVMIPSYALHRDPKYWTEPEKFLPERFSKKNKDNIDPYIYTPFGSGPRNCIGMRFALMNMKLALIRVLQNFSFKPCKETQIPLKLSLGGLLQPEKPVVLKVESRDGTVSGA

Trypanosoma cruzi [18] = test: Antitrypanosomal activity against Trypanosoma cruzi amastigotes infected in mouse C2C12 cells after 72 hrs by DAPI staining method; type: functional, organism-based; details: C2C12, 72 h
C2C12 = test: Cytotoxicity against mouse C2C12 cells up to 10 uM; type: cell-based
In short: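 Mouse C2C12 myoblasts infected with T. cruzi CA-I/72, then exposed at 24 h postinfection to compound at 10 μM down to 5 pM in 5-fold steps for 72 h at 37 °C. Cells fixed in paraformaldehyde, stained with DAPI and scored by automated imaging. Triplicate wells; uninfected and infected untreated wells as controls.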

[19] = Half life in mouse at 50 mg/kg, po in 20% Kolliphor; type: ADME, organism-based; design: dose 50 mg/kg, route oral; details: in vivo
In short: (§3)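 Female Swiss Webster mice, 8 weeks old, given one oral gavage dose of 50 mg/kg as a 10 mg/mL preparation in the named vehicle (20% HPβCD suspension or 20% Kolliphor). Plasma sampled at about 0.25, 0.5, 1, 2, 4, 6, 8, 12 and 24 h, n = 3 per time point. Protein precipitated with 5 volumes acetonitrile, filtered, then LC-MS/MS. Values are averages of three mice.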

[20] = Half life in mouse at 50 mg/kg, po in 20% HP-beta-CD; type: ADME, organism-based; design: dose 50 mg/kg, route oral; details: in vivo; in short: as §3
[21] = Tmax in mouse at 50 mg/kg, po in 20% Kolliphor; type: ADME, organism-based; design: dose 50 mg/kg, route oral; details: in vivo; in short: as §3
[22] = Tmax in mouse at 50 mg/kg, po in 20% HP-beta-CD; type: ADME, organism-based; design: dose 50 mg/kg, route oral; details: in vivo; in short: as §3
[23] = Cmax in mouse at 50 mg/kg, po in 20% Kolliphor; type: ADME, organism-based; design: dose 50 mg/kg, route oral; details: in vivo; in short: as §3
[24] = Cmax in mouse at 50 mg/kg, po in 20% HP-beta-CD; type: ADME, organism-based; design: dose 50 mg/kg, route oral; details: in vivo; in short: as §3
[25] = AUClast in mouse at 50 mg/kg, po in 20% Kolliphor; type: ADME, organism-based; design: time 0 - last, dose 50 mg/kg, route oral; details: plasma; in short: as §3
[26] = AUClast in mouse at 50 mg/kg, po in 20% HP-beta-CD; type: ADME, organism-based, Plasma; design: time 0 - last, dose 50 mg/kg, route oral; details: plasma; in short: as §3
[27] = Clearance in mouse at 50 mg/kg, po in 20% Kolliphor; type: ADME, organism-based; design: dose 50 mg/kg, route oral; details: in vivo; in short: as §3
[28] = Clearance in mouse at 50 mg/kg, po in 20% HP-beta-CD; type: ADME, organism-based; design: dose 50 mg/kg, route oral; details: in vivo; in short: as §3
Intestine [29] = test: Drug uptake in mouse intestine at 50 mg/kg, po in 20% Kolliphor measured at 8 hrs post dose; type: ADME, organism-based; design: dose 50 mg/kg, route oral; details: in vivo; in short: as §1

Drug uptake (Intestine [1]): Active | Drug uptake (Liver [2]): Active | Drug uptake (Lung [3]): Active | Drug uptake (Heart [4]): Active | Drug uptake [5]: Active | Drug uptake [6]: Active | Drug uptake (Liver [7]): Active | Drug uptake (Lung [8]): Active | Drug uptake (Heart [9]): Active | Drug uptake [10]: Active | Drug uptake [11]: Active | pKd [12]: ≥ 8.00 | t1/2 (Liver microsome [15]): 0.483 h | t1/2 (Liver microsome [16]): 0.45 h | t1/2 (Liver [17]): 0.967 h | inhibition (INH) (Cytochrome P450 1A2): 2% | inhibition (INH) (Cytochrome P450 2C9): 96% | inhibition (INH) (Cytochrome P450 2D6): 36% | inhibition (INH) (Cytochrome P450 3A4): 9% | pEC50 (Trypanosoma cruzi [18]): 6.77 | half-life [19]: 3.1 h | half-life [20]: 2.5 h | Tmax [21]: 4.67 h | Tmax [22]: 4.67 h | Cmax [23]: 7.35 µM | Cmax [24]: 5.1 µM | AUC(0-t) [25]: 84.5 µM·h | AUC(0-t) [26]: 26.6 µM·h | CL/F [27]: 17.4 mL/min/kg | CL/F [28]: 52.5 mL/min/kg | Drug uptake (Intestine [29]): Active
Compound: O=C(N[C@H](Cc1c[nH]c2ccccc12)C(=O)Nc1ccncc1)c1ccc(-c2ccc(F)c(C(F)(F)F)c2)cc1F
inhibition in vivo at 25 mg/kg (Trypanosoma cruzi [13]): 89.1% | inhibition in vivo at 50 mg/kg (Trypanosoma cruzi [14]): 97.4% | Activity (C2C12): Non-toxic
